Sampled rows, rich in hits. Any-hit rate of the full collection: about 2.9%.
DENV2 CPE: inhibitors of DENV2 cytopathic effect | DENV2-infected cells, cytopathic effect rescue, plate reader | CPE inhibition, % at 9.99 µM | hit rate 1.7% among 350,000; in the data active = CPE inhibition above about 20%, passing the limit was not always enough; inconclusive = no clear call, values can overlap the other calls; tested in BHK-21 cells;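 note: 0% = median of neutral control wells and 100% = median of positive control wells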
CAL PDZ FP-1: blocks peptide binding to the human CAL PDZ domain | Q9HD26 | purified CAL PDZ, TMR-peptide fluorescence polarization, 1 h | inhibition, % at 24.9 µM | hit rate 0.92% among 300,000 | AID 602252;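 active = mean inhibition of at least 30% with at least half of replicates also reaching 30%; inconclusive = no clear call, values can overlap the other calls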;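 note: 0% = DMSO neutral control and 100% = excess unlabeled competitor peptide PRC23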
CAL PDZ FP-2: inhibitors of human CAL PDZ peptide binding; purified CAL PDZ, TMR-peptide fluorescence polarization, 1 h; inhibition, % at 20 µM; hit rate 0.02% among 330,000;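 active = highest replicate inhibition of at least 40%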;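 note: plate controls were DMSO neutral control wells for no effect and unlabeled competitor peptide control wells for full effect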
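Test system: purified CerCALP PDZ construct; Compound dosing: one concentration, 20 µM compound; Also added: TMR-labelled reporter peptide T*-PRC34 bound in PDZ groove; Read-out: inhibition from polarization loss; Controls: unlabelled peptide and DMSO controls; Signal: FP readout, S and P plane fluorescence; Incubation: 1 h at RT.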
ERAP1 HTS inh: inhibitors of human ERAP1 aminopeptidase; recombinant ERAP1, Leu-AMC fluorescence, 60 min; inhibition, % at 10.7 µM; hit rate 0.15% among 340,000;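 active = mean replicate inhibition of at least 30%, or all replicates individually reaching that 30% level; inactive = mean below 30% and not every replicate reaching it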;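 note: 0% = neutral control wells and 100% = L-leucinethiol positive control wells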
SIRT5 block: inhibitors of human sirtuin-5 desuccinylase | Q9NXA8 | Purified SirT5, succinyl-peptide AMC, trypsin-coupled fluorescence | inhibition, % at 15 µM | hit rate 1.1% among 330,000 | AID 652115; in the data active = inhibition above about 15%; inconclusive = no clear call, values can overlap the other calls
Target sequence (Q9NXA8 whole entry, looked up): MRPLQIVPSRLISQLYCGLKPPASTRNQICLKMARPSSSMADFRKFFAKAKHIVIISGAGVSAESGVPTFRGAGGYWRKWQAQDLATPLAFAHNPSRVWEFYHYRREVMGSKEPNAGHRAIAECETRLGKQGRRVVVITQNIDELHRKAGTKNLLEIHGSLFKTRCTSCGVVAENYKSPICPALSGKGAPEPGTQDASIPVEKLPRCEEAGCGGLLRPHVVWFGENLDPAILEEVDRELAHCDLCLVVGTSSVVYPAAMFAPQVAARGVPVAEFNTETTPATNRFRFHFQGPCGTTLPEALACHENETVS
S100A4 MyoIIA: inhibitors of human S100A4 binding to myosin IIA peptide; P26447; S100A4/TAMRA-MyoIIA peptide fluorescence polarization; inhibition, % at 10.7 µM; hit rate 0.14% among 360,000;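 active = mean inhibition of at least 70% across replicates, with every replicate also reaching that level; inconclusive = mean inhibition reaches 70% but some replicates fall short; inactive = mean inhibition below 70%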
Target sequence (P26447 whole entry, looked up): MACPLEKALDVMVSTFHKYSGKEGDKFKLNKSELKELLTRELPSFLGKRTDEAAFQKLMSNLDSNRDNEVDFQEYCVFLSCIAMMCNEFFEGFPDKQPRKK
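incubation = readout 5 min after mixing, signal stable up to 60 min | system = S100A4 monomer protein | buffer or medium = HEPES pH 7.2 with CaCl2, KCl, NaCl, DTT, Triton | benchmarks = neutral control DMSO, positive control TFP | also added = fluorescent myosin IIA peptide, 5 nM | compound dosing = one concentration per compound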
An asterisk follows results filed as active; ? = inconclusive; . = not tested or not shown.

SMILES	DENV2 CPE	CAL PDZ FP-1	CAL PDZ FP-2	ERAP1 HTS inh	SIRT5 block	S100A4 MyoIIA
CCN1CCN(S(=O)(=O)c2ccc(Cl)c(C(=O)N(C)CCOc3ccc(Cl)cc3)c2)CC1	67*	-1	-1	-1	1	-3
COCCN(C(=O)COC(=O)CCc1nc2ccccc2s1)c1c(N)n(Cc2ccccc2)c(=O)[nH]c1=O	?	-4	-2	1	1	0
Cc1cc(CNC(=O)CC2C(=O)NCCN2Cc2ccccc2C(F)(F)F)on1 (centres undefined)	-4	.	0	0	29*	10
COc1ccc2ccccc2c1-c1sc(Nc2ccccc2)n[n+]1-c1ccc(F)cc1	52*	-2	-1	5	.	-1
CCCN(CCC)Cc1c(C(=O)N/N=C/C(C)=C\c2ccccc2)nnn1-c1nonc1N	-5	-5	-2	2	16*	-5
S=C(Nc1ccc(Cl)cc1)N(CCCN1CCOCC1)Cc1cccs1	8	4	7	6	-1	1
Clc1cccc2c1CCN(Cc1nc(-c3cnccn3)no1)C2	-2	56*	.	-1	-2	8
C[C@H](CO)N1C[C@H](C)[C@H](CN(C)S(=O)(=O)c2cccs2)Oc2c(NC(=O)C3CC3)cccc2C1=O	4	.	.	0	-2	-9
O=C(C[C@@H]1CC[C@H]2[C@@H](COC[C@H](O)CN2CCC(F)(F)F)O1)N1CCC(Cc2ccccc2)CC1	7	.	.	0	17*	-19
COc1ccc(NC(=O)Nc2ccc3c(c2)C(=O)N([C@@H](C)CO)C[C@@H](C)[C@H](CN(C)C(=O)Nc2ccc(C(F)(F)F)cc2)OCCCC[C@@H](C)O3)cc1	?	.	.	-6	18*	-7
COc1ccc([C@H]2C[C@@H](O)[C@H](n3cc(COC(=O)c4ccccc4)nn3)CN2Cc2cccs2)cc1	56*	.	.	-4	8	-14
O=C(C[C@@H]1CC[C@@H](NC(=O)c2cccnc2)[C@H](CO)O1)NCc1ccncn1	.	.	.	.	.	5
CN1CCN(C(=O)C[C@@H]2CC[C@H]3[C@@H](COC[C@H](O)CN3S(=O)(=O)c3cccc(Cl)c3)O2)CC1	-5	.	.	0	1	6
COc1ccc(NN=Nc2ccc([N+](=O)[O-])cc2)cc1	3	42*	0	-2	-1	4
O=C([C@H]1[C@H](CO)[C@H]2Cn3c(ccc(C4=CCCCC4)c3=O)[C@@H]1N2Cc1nccs1)N1CCOCC1	-5	.	.	0	-18	-5
COC(=O)c1sc(-c2ccc(Cl)cc2)cc1N	0	55*	0	.	-1	-9
O=[N+]([O-])c1ccc(NN=Cc2ccc(O)cc2O)nc1	-12	48*	3	2	.	-4
CCOC(=O)C1=C(C)NC(SCc2cc(=O)[nH][nH]2)=C(C#N)C1c1cccs1 (centres undefined)	11	9	-3	12	20*	-10
CCOc1ccc2nc3cc(N=Nc4ccc(N)nc4N)ccc3c(N)c2c1	.	10	56*	.	.	.
O=C(Nc1cccc(C(F)(F)F)c1)c1csc([C@H]2C[C@H](O)[C@@H](CO)O2)n1	-1	.	.	-10	0	-5
Cc1noc(C)c1COc1cccc(C(=O)OC(C)C#N)c1 (centres undefined)	-13	73*	-1	2	-5	-1
COc1ccc(C(CNC(=O)C2COc3ccccc3O2)N2CCCC2)cc1 (centres undefined)	8	68*	0	1	-6	22
Cc1ccc(S(=O)(=O)Nc2ccc3c(c2)C(=O)N([C@@H](C)CO)C[C@H](C)[C@@H](CN(C)C(=O)Nc2c(C)noc2C)OCCCC[C@H](C)O3)cc1	-7	.	.	2	-3	-4
COc1ccc(CNC(=O)COC(=O)CN2C(=O)NC3(CCCC3)C2=O)cc1	29*	6	-1	0	0	-3
CN(C)c1ccc2c(c1)[C@H]1C[C@H](CC(=O)NCc3ccc(-c4ccccc4)cc3)O[C@@H](CO)[C@H]1O2	7	.	.	.	.	.
SMILES	DENV2 CPE	CAL PDZ FP-1	CAL PDZ FP-2	ERAP1 HTS inh	SIRT5 block	S100A4 MyoIIA
O=C(C[C@H]1C[C@H]2c3cc(NS(=O)(=O)c4ccc(F)cc4)ccc3O[C@H]2[C@H](CO)O1)NCc1cccnc1	0	.	.	-1	-2	-26
CCNC(=O)C[C@H]1CC[C@H]2[C@@H](COC[C@H](O)CN2Cc2ccc(Cl)c(Cl)c2)O1	109*	.	.	2	-3	4
Cc1cccc(-c2noc(CN(C)C(=O)c3ccoc3C)n2)c1	?	-2	-2	2	-7	8
CCN1C(=O)[C@H]2[C@@H](c3ccc(-c4ccc(Cl)c(Cl)c4)cc3)N3CCCC[C@@]3(C(=O)OC)[C@H]2C1=O	7	35*	-1	4	-3	-4
O=C(NNC(=O)c1ccccc1[N+](=O)[O-])c1csc(N2CCOCC2)n1	7	49*	-2	-2	-2	-5
O=C(C1=C(O)C(=O)N(CC2CCCO2)C1c1ccccc1)c1ccco1 (centres undefined)	1	-3	-1	3	1	-7
COCC(=O)Nc1ccc2c(c1)C(=O)N(C)C[C@@H](OC)[C@@H](C)CN(C(=O)c1ccccn1)[C@@H](C)CO2	7	.	.	1	4	4
O=C(c1ccc(F)cc1)N1CCC(C(=O)N2CCCc3ccccc32)CC1	31*	.	.	-4	.	1
COc1ccc(S(=O)(=O)Nc2ccc3c(c2)C(=O)N([C@@H](C)CO)C[C@@H](C)[C@H](CN(C)Cc2ccc4c(c2)OCO4)OCCCC[C@H](C)O3)cc1	-5	.	.	-2	2	2
Cc1ccc2nc(SC(C)C(=O)NC3CCCC3)[nH]c2c1 (centres undefined)	6	-5	-1	-1	.	1
CCCNC(=O)[C@H]1[C@H](CO)[C@H]2Cn3c(cccc3=O)[C@H]2N1Cc1ccccn1	0	.	.	4	1	14
COc1ccc(-c2csc(C(NC(C)=O)c3cccc(F)c3)n2)cc1 (centres undefined)	-7	.	.	-2	.	5
Nc1ccc2ccc(O)cc2c1	0	.	0	-3	-5	-1
O=C(NCC(=O)N1CCN(C(c2ccccc2)c2ccccc2)CC1)c1ccccc1Br	5	.	.	-3	20*	-1
Cc1ccc(/C=N/N(C)S(=O)(=O)c2ccc(C)cc2)cc1	0	49*	.	2	-3	-3
COC(=O)C[C@H]1C[C@@H]2c3cc(NC(=O)Nc4ccc(F)cc4)ccc3O[C@@H]2[C@H](CO)O1	0	.	.	.	.	.
C[C@@H]1CCCCO[C@@H](CN(C)Cc2ccc(C(F)(F)F)cc2)[C@H](C)CN([C@@H](C)CO)C(=O)c2cc(NS(=O)(=O)c3cn(C)cn3)ccc2O1	4	.	.	0	13	-5
Cc1csc(SCC(=O)Nc2ccc3[nH]c(=O)[nH]c3c2)n1	9	106*	0	-2	-1	0
CN1C[C@@H]2[C@@H]3C(=O)N(Cc4ccccc4)C(=O)[C@@H]3[C@](C)(C1=O)N2C(=O)c1ccc(C(C)(C)C)cc1	54*	-1	-1	0	-9	-10
COc1ccc(NC(=O)N[C@@H]2CC[C@H](CCNC(=O)Nc3cc(F)ccc3F)O[C@@H]2CO)cc1	-7	.	.	0	-5	5
COc1ccc(-c2nc(C(=O)O)cs2)cc1OC	-4	9	0	2	-5	2

Compound activity as filed in PubChem BioAssay.
